Legend:
Assay type in all cases: functional, cell-based
[1] = Antiproliferative activity against human KB/HeLa cells by XTT assay
Procedure, shortened: (§1)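 XTT metabolic read-out. Cells seeded at 1 × 10³–8 × 10⁴ cells/well for logarithmic growth and exposed to graded concentrations for 48 h. At least two replicates. IC50 from nonlinear regression of dose-response curves. LT12/MDR: rat LT12 with ectopic human MDR-1. L1210/VCR: MDR-1 expressing, MRP-1 negative.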

RKO [2] = test: Antiproliferative activity against human RKO cells containing ecdysone-inducible expression vector of p27kipl by XTT assay
Procedure, shortened: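 RKO cells carried an ecdysone-inducible p27Kip1 vector and were tested with and without induction. On day 1 they were plated with or without 3 µM ponasterone A, which gives G1 arrest, at 2 × 10⁴ cells/well induced or 6 × 10³ not induced, then held 24 h at 37 °C. Compound was then added for 48 h at 37 °C, followed by a standard XTT assay. IC50 came from nonlinear regression, n ≥ 2.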

[3] = Antiproliferative activity against rat LT12 cells after 48 hrs by XTT assay; conditions: LT12, 48 h
Procedure, shortened: (§2)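 XTT metabolic-activity read-out of proliferation. Cells were seeded at 1 × 10³-8 × 10⁴ cells/well for logarithmic growth and exposed to a range of compound concentrations for 48 h. IC50 came from nonlinear regression of dose-response curves, with at least two replicates. The P388/Adr subline was doxorubicin-selected with elevated MDR-1.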

[4] = Antiproliferative activity against rat LT12 cells ectopic expression of human MDR1 after 48 hrs by XTT assay; conditions: LT12, 48 h; procedure, shortened: as §1
L1210 = test: Antiproliferative activity against vincristine-resistance MRP1 negative mouse L1210 cells expressing human MDR1 after 48 hrs by XTT assay; conditions: L1210, 48 h; procedure, shortened: as §1
P388 [5] = test: Antiproliferative activity against mouse P388 cells after 48 hrs by XTT assay; conditions: P388, 48 h; procedure, shortened: as §2
P388 [6] = test: Antiproliferative activity against doxorubicin-resistant mouse P388 cells expressing MDR1 protein after 48 hrs by XTT assay; conditions: P388, 48 h; procedure, shortened: as §2
[7] = Cell cycle arrest in human KB/HeLa cells assessed as G2/M phase accumulation after 24 hrs by FACS analysis
Procedure, shortened: (§3)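 Subconfluent KB/HeLa cells exposed to a range of compound concentrations for 24 h at 37 °C, then detached and fixed in 70% ethanol. DNA stained with propidium iodide after RNase digestion and measured by flow cytometry. Cell-cycle phase fractions taken from cell cycle analysis software. At least two replicates.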

[8] = Cell cycle arrest in human KB/HeLa cells assessed as S phase accumulation at 1 nM after 24 hrs by FACS analysis; procedure, shortened: as §3
[9] = Cell cycle arrest in human KB/HeLa cells assessed as G2/M phase accumulation at 1 nM after 24 hrs by FACS analysis; procedure, shortened: as §3
[10] = Cell cycle arrest in human KB/HeLa cells assessed as G1 phase accumulation at 1 nM after 24 hrs by FACS analysis; procedure, shortened: as §3
[11] = Cell cycle arrest in human KB/HeLa cells assessed as S phase accumulation at 3.16 nM after 24 hrs by FACS analysis; procedure, shortened: as §3
[12] = Cell cycle arrest in human KB/HeLa cells assessed as G2/M phase accumulation at 3.16 nM after 24 hrs by FACS analysis; procedure, shortened: as §3
[13] = Cell cycle arrest in human KB/HeLa cells assessed as G1 phase accumulation at 3.16 nM after 24 hrs by FACS analysis; procedure, shortened: as §3
[14] = Cell cycle arrest in human KB/HeLa cells assessed as S phase accumulation at 10 nM after 24 hrs by FACS analysis; procedure, shortened: as §3
[15] = Cell cycle arrest in human KB/HeLa cells assessed as G2/M phase accumulation at 10 nM after 24 hrs by FACS analysis; procedure, shortened: as §3
[16] = Cell cycle arrest in human KB/HeLa cells assessed as G1 phase accumulation at 10 nM after 24 hrs by FACS analysis; procedure, shortened: as §3
[17] = Cell cycle arrest in human KB/HeLa cells assessed as S phase accumulation at 31.6 nM after 24 hrs by FACS analysis; procedure, shortened: as §3
[18] = Cell cycle arrest in human KB/HeLa cells assessed as G2/M phase accumulation at 31.6 nM after 24 hrs by FACS analysis; procedure, shortened: as §3
[19] = Cell cycle arrest in human KB/HeLa cells assessed as G1 phase accumulation at 31.6 nM after 24 hrs by FACS analysis; procedure, shortened: as §3
[20] = Cell cycle arrest in human KB/HeLa cells assessed as S phase accumulation at 100 nM after 24 hrs by FACS analysis; procedure, shortened: as §3
[21] = Cell cycle arrest in human KB/HeLa cells assessed as G2/M phase accumulation at 100 nM after 24 hrs by FACS analysis; procedure, shortened: as §3
[22] = Cell cycle arrest in human KB/HeLa cells assessed as G1 phase accumulation at 100 nM after 24 hrs by FACS analysis; procedure, shortened: as §3
[23] = Cell cycle arrest in human KB/HeLa cells assessed as S phase accumulation at 316 nM after 24 hrs by FACS analysis; procedure, shortened: as §3
[24] = Cell cycle arrest in human KB/HeLa cells assessed as G2/M phase accumulation at 316 nM after 24 hrs by FACS analysis; procedure, shortened: as §3
[25] = Cell cycle arrest in human KB/HeLa cells assessed as G1 phase accumulation at 316 nM after 24 hrs by FACS analysis; procedure, shortened: as §3
SK-OV-3 = test: Antiproliferative activity against human SKOV3 cells by XTT assay; procedure, shortened: as §2
SF-268 = test: Antiproliferative activity against human SF268 cells by XTT assay; procedure, shortened: as §1
NCI-H460 = test: Antiproliferative activity against human NCI-H460 cells by XTT assay; procedure, shortened: as §1
RKO [26] = test: Antiproliferative activity against human RKO cells by XTT assay
Procedure, shortened: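 RKO colon cells with ecdysone-inducible p27Kip1. Day 1: plated with or without 3 µM ponasterone A for 24 h, giving G1 arrest when induced (2 × 10⁴ cells/well induced; 6 × 10³ not induced). Day 2: compound added (DMSO control) for 48 h at 37 °C, then standard XTT. At least duplicate. IC50 by nonlinear regression.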

[27] = Cell cycle arrest in human KB/HeLa cells assessed as S phase accumulation at 0.1 nM after 24 hrs by FACS analysis; procedure, shortened: as §3
[28] = Cell cycle arrest in human KB/HeLa cells assessed as G2/M phase accumulation at 0.1 nM after 24 hrs by FACS analysis; procedure, shortened: as §3
[29] = Cell cycle arrest in human KB/HeLa cells assessed as G1 phase accumulation at 0.1 nM after 24 hrs by FACS analysis; procedure, shortened: as §3
[30] = Cell cycle arrest in human KB/HeLa cells assessed as S phase accumulation at 0.3 nM after 24 hrs by FACS analysis; procedure, shortened: as §3
[31] = Cell cycle arrest in human KB/HeLa cells assessed as G2/M phase accumulation at 0.3 nM after 24 hrs by FACS analysis; procedure, shortened: as §3
[32] = Cell cycle arrest in human KB/HeLa cells assessed as G1 phase accumulation at 0.3 nM after 24 hrs by FACS analysis; procedure, shortened: as §3

| EC50 [7] [µM] | Structure (SMILES) | IC50 [1] [µM] | Activity [8] [%] | Activity [9] [%] | Activity [10] [%] | Activity [11] [%] | Activity [12] [%] | Activity [13] [%] | Activity [14] [%] | Activity [15] [%] | Activity [16] [%] | Activity [17] [%] | Activity [18] [%] | Activity [19] [%] | Activity [20] [%] | Activity [21] [%] | Activity [22] [%] | Activity [23] [%] | Activity [24] [%] | Activity [25] [%] | also measured |
| --- | --- | --- | --- | --- | --- | --- | --- | --- | --- | --- | --- | --- | --- | --- | --- | --- | --- | --- | --- | --- | --- |
| 0.049 | CC(=O)O[C@H]1C(=O)[C@@]2(C)[C@H]([C@H](OC(=O)c3ccccc3)[C@]3(O)C[C@H](OC(=O)[C@H](O)[C@@H](NC(=O)c4ccccc4)c4ccccc4)C(C)=C1C3(C)C)[C@]1(OC(C)=O)CO[C@@H]1C[C@@H]2O [PACLITAXEL] | 0.03 | 26.7 | 10.1 | 63.2 | 27 | 9.4 | 63.6 | 26.6 | 8.5 | 64.8 | 49.9 | 19 | 31.1 | 11 | 87.9 | 1.2 | 8.9 | 90.8 | 0.3 | IC50 (SK-OV-3): 0.05 µM; IC50 (SF-268): 0.05 µM; IC50 (NCI-H460): 0.07 µM; IC50 (RKO [26]): 0.02 µM; IC50 (RKO [2]): > 10 µM; IC50 [3]: 0.3 µM; IC50 [4]: 0.05 µM; IC50 (L1210): 0.07 µM; IC50 (P388 [5]): 0.07 µM; IC50 (P388 [6]): 0.05 µM |
| 0.0024 | CC[C@]1(O)C[C@H]2CN(CCc3c([nH]c4ccccc34)[C@@](C(=O)OC)(c3cc4c(cc3OC)N(C=O)[C@H]3[C@@](O)(C(=O)OC)[C@H](OC(C)=O)[C@]5(CC)C=CCN6CC[C@]43[C@@H]65)C2)C1 [VINCRISTINE] | – | 28.3 | 17.2 | 53.7 | 26 | 65.8 | 6.5 | 6.5 | 13.1 | 86.7 | 0.5 | 7.2 | 92.6 | 1 | 4.8 | 95.1 | 0.2 | 5.9 | 93.8 | Activity [27]: 27.7%; Activity [28]: 11.1%; Activity [29]: 61.2%; Activity [30]: 24%; Activity [31]: 11.7%; Activity [32]: 64.5% |

| Structure (SMILES) | EC50 [7] [µM] | IC50 [1] [µM] | Activity [8] [%] | Activity [9] [%] | Activity [10] [%] | Activity [11] [%] | Activity [12] [%] | Activity [13] [%] | Activity [14] [%] | Activity [15] [%] | Activity [16] [%] | Activity [17] [%] | Activity [18] [%] | Activity [19] [%] | Activity [20] [%] | Activity [21] [%] | Activity [22] [%] | Activity [23] [%] | Activity [24] [%] | Activity [25] [%] | also measured |
| --- | --- | --- | --- | --- | --- | --- | --- | --- | --- | --- | --- | --- | --- | --- | --- | --- | --- | --- | --- | --- | --- |
| COC(=O)Nc1nc2cc(C(=O)c3cccs3)ccc2[nH]1 [NOCODAZOLE] | 0.091 | 0.14 | 23.6 | 11.1 | 65.2 | 24.8 | 10.6 | 64.6 | 25.7 | 10 | 64.2 | 25.7 | 9.9 | 64.4 | 26.1 | 51.4 | 22.3 | 6 | 93.2 | 0.9 | IC50 (RKO [2]): > 10 µM; IC50 [3]: 0.006 µM; IC50 [4]: 0.4 µM; IC50 (L1210): > 5 µM; IC50 (P388 [5]): 0.04 µM; IC50 (P388 [6]): > 5 µM |

From ChEMBL document CHEMBL1140930 (J Med Chem, 2009)
